Measurements taken from article PMC2941776 (ACS chemical biology, 2008).
Values joined by “and” are separate entries in the source; they are usually repeats but may differ in a detail not shown here. Identical values can stand only once. Like-named read-outs stand apart in the source and are kept apart here.

Tests used:
HIV-1 RT Tyr501Az-Phe = HIV-1 RT Tyr501Az-Phe (Human immunodeficiency virus type 1, UniProt P03366, Y1100X); experiment: FRET-based RNase H assay, Tyr501Az-Phe RT; format: biochemical
HIV-1 RT Tyr501Trp = HIV-1 RT Tyr501Trp (Human immunodeficiency virus type 1 group M subtype B, UniProt P03366, Y1100W); experiment: FRET-based RNase H assay, Tyr501Trp RT; format: biochemical
[1] = tested on: wild-type RT / RNA-DNA hybrid complex; experiment: Electrophoretic mobility shift analysis, wild-type RT on RNA/DNA hybrid; format: binding, HIV-1; conditions: 50 μM; gel-mobility shift
How it was run: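 Mobility-shift assay: RT 250 nM with RNA/DNA hybrid 50 nM (14 nt RNA–8 nt DNA chimera annealed to 22 nt DNA, mimicking tRNA primer removal) in 50 mM Tris/HCl pH 7.8, 50 mM NaCl. Test compound 0.6–50 μM. Complexes resolved by nondenaturing electrophoresis and detected by autoradiography.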

p66^501BpF/p51 RT = p66^501BpF/p51 RT (Human immunodeficiency virus type 1, UniProt P03366, Y1100X); experiment: FRET-based RNase H assay, Tyr501Bp-Phe RT; format: biochemical, HIV-1; conditions: for IC50: IC50, RNase H activity, Tyr501Bp-Phe RT
Thr473Cys RT = Thr473Cys RT (Human immunodeficiency virus type 1 group M subtype B, UniProt P03366, T1072C); experiment: RNase H inhibition, Thr473Cys RT; format: biochemical, HIV-1; conditions: Thr473 replaced with cysteine
[2] = biological target: HIV-1 RT RNase H activity (wild type p66/p51) (Human immunodeficiency virus type 1, UniProt P03366); experiment: FRET-based RNase H assay, wild-type HIV-1 RT; format: biochemical
HIV-1 RNase H activity = experiment: Yonetani–Theorell analysis of RNase H inhibition; format: biochemical; conditions: NSC727447 0.25–16 μM, β-thujaplicinol 0.1–0.4 μM; substrate 250 nM, enzyme 4 nM
How it was run: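 FRET RNase H assay: 18-nt 3'-fluorescein RNA annealed to 5'-dabcyl DNA (250 nM), enzyme 4 nM. Test compound at 0, 0.25, 0.5, 1, 2, 4, 8, 16 μM, each at β-thujaplicinol 0, 0.1, 0.2, 0.4 μM. Substrate added to start; fluorescence followed for 60 min. Inverse rate (ΔRFU/min) fitted to the Yonetani–Theorell equation to obtain interaction term γ.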

[3] = tested on: HIV-1 RT variant with Cys38 and Cys280 removed from p66 and p51; experiment: RNase H inhibition, RT variant lacking Cys38 and Cys280; format: biochemical; conditions: Cys38 and Cys280 removed from both subunits
[4] = biological target: HIV-1 RT DNA polymerase activity (Human immunodeficiency virus type 1, UniProt P03366); experiment: DNA polymerase activity in the absence of pyrophosphorolysis; format: biochemical; conditions: 50 μM, data not shown

In the case of `NC(=O)c1c(N)sc2c1CCCCC2` [NSC727447, 2-amino-5,6,7,8-tetrahydro-4H-cyclohepta[b]thiophene-3-carboxamide], the IC50 (HIV-1 RT Tyr501Az-Phe) is reported as 89.6 µM, the “fold decrease in inhibitor potency vs wild type” value (HIV-1 RT Tyr501Az-Phe; Tyr501Az-Phe RT vs wild type) is reported as 14 fold and the IC50 (HIV-1 RT Tyr501Trp) is reported as 70.6 µM. The “fold decrease in inhibitor potency vs wild type” value (HIV-1 RT Tyr501Trp; Tyr501Trp RT vs wild type) was ~ 11 fold, the “effect on affinity of RT for RNA/DNA substrate” value [1] was “unaffected” and the IC50 (p66^501BpF/p51 RT) was 197 µM and 196 µM. For the same compound, the “fold resistance vs wild type” value (p66^501BpF/p51 RT; p66^501BpF/p51 RT vs wild type) was roughly 30 fold, the “sensitivity of mutant enzyme to inhibitor vs wild type” value (Thr473Cys RT) was “increased sensitivity” and the IC50 [2] was 6.6 µM. For the same compound, the “mode of interaction with β-thujaplicinol (NSC18806), Yonetani–Theorell” value (HIV-1 RNase H activity) was “mutually exclusive inhibitors”, the “sensitivity of mutant enzyme to inhibitor” value [3] was “retained sensitivity” and the “inhibition of DNA polymerase activity” value [4] was “insensitive to inhibition”.
`Cc1sc(NC(=O)c2ccco2)c(C(N)=O)c1C` [NSC727448, N-[3-(aminocarbonyl)-4,5-dimethyl-2-thienyl]-2-furancarboxamide] gave an IC50 (p66^501BpF/p51 RT) of roughly 220 µM and an IC50 [2] of roughly 5.5 µM.
Work on `CC(C)c1ccc(O)c(=O)c(O)c1` [β-thujaplicinol, reference compound] yielded an IC50 [2] of 0.25 ± 0.023 µM.
With manicol [reference compound] the IC50 ([2]; read-out: IC50, RNase H activity, wild-type RT, FRET substrate) was 0.6 ± 0.09 µM.
